Assay results gathered from unrelated publications.
Lines come from different studies, so protocols differ.
Target: Mitogen-activated protein kinase 9 (MAPK9, Homo sapiens, UniProt P45984)

| SMILES | effect on | mode | method | tested at | endpoint | value |
| --- | --- | --- | --- | --- | --- | --- |
| COc1cc(Cl)c(C(=O)N[C@@H](CN[C@H]2CC[C@@H](N)CC2)Cc2ccc(C#N)cc2)cc1-c1ccc(CN[C@H](C)c2ccc(C)cc2)o1 | enzyme activity | inhibitor |  | 1 µM | remaining activity | 93% |
| CNC(=O)c1ccc(Nc2ncc(C(F)(F)F)c(NCc3nccnc3N(C)S(C)(=O)=O)n2)cc1 | cell-free assay |  | competition with immobilised ligand | 0.1 µM | remaining binding | 95% |
| Cn1c2c(c3ccc(Cl)c(Cl)c31)C(C#N)C1(CCNCC1)NC2=O (racemic) | thermal stability |  | DSF | 10 µM | ΔTm | 0.2 °C |
| CNC(=O)c1cc(Oc2ccc(NC(=O)Nc3ccc(Cl)c(C(F)(F)F)c3)cc2)ccn1 | enzyme activity | inhibitor |  | 10 µM | inhibition | 54% |
| Cn1c2c(Cl)c(Cl)ccc2c2cc(N)[nH]c(=O)c21 | thermal stability |  | DSF | 10 µM | ΔTm | 0.7 °C |
| N#CCCc1ccc2c(c1)-c1[nH]c3ccc([N+](=O)[O-])cc3c1CC(=O)N2 | cell-free assay |  |  | 0.5 µM | remaining signal | 97.1% |
| COc1cc2ncnc(Nc3ccc(Oc4ccccc4)cc3C)c2cc1OC | enzyme activity | inhibitor |  | 1 µM | inhibition | 5% |
| Cc1cc(NC(=O)c2cccc(S(F)(F)(F)(F)F)c2)cc(-n2ccn3nc(-c4cccnc4)cc23)c1 | cell-free assay |  | competition with immobilised ligand | 1 µM | remaining binding | 76.9% |
| COc1cc(Nc2cnc(C#N)c(O[C@H](C)CN(C)C)n2)ncc1-c1cnn(C)c1 | enzyme activity | inhibitor | radiometric | 1 µM | remaining activity | 98% |
| Cc1ccc(C(=O)Nc2ccc(CN3CCN(C)CC3)c(C(F)(F)F)c2)cc1C#Cc1cnc2cccnn12 | enzyme activity | inhibitor |  | 23.5 nM | remaining activity | 62% |
| Cc1cnc(NC2CCOCC2)nc1-n1cnc(C(=O)NC(CN)c2cc(F)cc(Cl)c2)c1 (centres unmarked) | enzyme activity | inhibitor | radiometric | 1 µM | remaining activity | 72% |
| CC(=O)N1CCC(c2ccc(C(=O)NC3=NCCN3)cc2C(F)(F)F)CC1 | cell-free assay |  | competition with immobilised ligand | 1 µM | remaining binding | 92% |
| Cc1cc(NC(=O)c2cccc3cc(-c4cccc5[nH]nc(N)c45)ccc23)ccc1F | enzyme activity | inhibitor |  | 0.1 µM | activity vs control | 86% |
| CC(C)(C)c1nc2c(s1)c1nc(N)ncc1c1ccc(NS(=O)(=O)c3c(F)cccc3F)c(F)c12 | enzyme activity | inhibitor | radiometric | 1 µM | remaining activity | 95% |
| Cn1c2c(c3ccc(Cl)c(Cl)c31)C(C#N)C1(CCCC1)NC2=O (centres unmarked) | thermal stability |  | DSF | 10 µM | ΔTm | -0.1 °C |
| FC(F)c1nc2ccccc2n1-c1nc(N2CCOCC2)nc(N2CCOCC2)n1 | enzyme activity | inhibitor |  | 10 µM | remaining activity | 87% |

| SMILES | effect on | mode | method | tested at | endpoint | value |
| --- | --- | --- | --- | --- | --- | --- |
| Oc1cccc(-c2nc(N3CCOCC3)c3oc4ncccc4c3n2)c1 | cell-free assay |  |  | 0.5 µM | remaining signal | 89.4% |
| O=C1CCc2cc(Nc3cc(OC4CCOCC4)c([N+](=O)[O-])cc3Cl)ccc2N1 | cell-free assay |  | competition with immobilised ligand | 1 µM | remaining binding | 86% |
| CC(C)(O)[C@H]1CC[C@H](Nc2ccc3ncc(-c4cccc(C(F)(F)F)c4)n3n2)CC1 | enzyme activity | inhibitor |  | 1 µM | remaining activity | 109% |
| CN1CCC2(CC1)NC(=O)c1c(c3ccc(Cl)c(Cl)c3n1C)C2C#N (racemic) | thermal stability |  | DSF | 10 µM | ΔTm | -0.2 °C |
| CNC(=O)Nc1ccc2c(c1)CC[C@@]21OC(=O)N(CC(=O)N(Cc2ccc(F)cc2)[C@@H](C)C(F)(F)F)C1=O | cell-free assay |  | competition with immobilised ligand | 1 µM | remaining binding | 70% |
| CCN1CCC2(CC1)NC(=O)c1c(c3ccc(Cl)c(Cl)c3n1C)C2C#N (racemic) | thermal stability |  | DSF | 10 µM | ΔTm | -0.1 °C |
| CC(=O)Nc1c(C(C)=O)c(=O)n(C)c2nc(-c3ccc(Cl)cc3Cl)c(-c3ccc(Cl)cc3)cc12 | cell-free assay |  | competition with immobilised ligand | 1 µM | remaining binding | 100% |
| Oc1cccc(-c2nc(N3CCOCC3)c3oc4ncccc4c3n2)c1 | enzyme activity | inhibitor |  | 10 µM | remaining activity | 100% |
| Cc1sc(C(=O)NC2COC2)cc1-n1cc(NC(=O)Nc2c(F)cccc2Cl)cn1 | enzyme activity | inhibitor |  | 10 µM | remaining activity | 51.9% |
| Cn1c2c(c3ccc(Cl)c(Cl)c31)C(C#N)C(C)(C)NC2=O (centres unmarked) | thermal stability |  | DSF | 10 µM | ΔTm | 0.4 °C |
| Cc1nccc(COC(=O)N2C[C@@H]3[C@@H](CNC(=O)c4ccc5[nH]nnc5c4)[C@@H]3C2)n1 | cell-free assay |  | competition with immobilised ligand | 1 µM | remaining binding | 95% |
| Nc1nc(Nc2ccccc2)sc1C(=O)c1c(F)cccc1F | enzyme activity | inhibitor |  | 10 µM | remaining activity | 81% |
| C[S+]([O-])c1ccc(-c2nc(-c3ccncc3)c(-c3ccc(F)cc3)[nH]2)cc1 (centres unmarked) | cell-free assay |  |  | 0.5 µM | remaining signal | 100% |
| CCCS(=O)(=O)Nc1ccc(F)c(C(=O)c2c[nH]c3ncc(-c4ccc(Cl)cc4)cc23)c1F | enzyme activity | inhibitor |  | 1 µM | inhibition | < 10% |
| O=C1NC(=O)c2cc(Nc3ccc(F)cc3)c(Nc3ccc(F)cc3)cc21 | cell-free assay |  |  | 0.5 µM | remaining signal | 61.4% |
| CC(C)(O)c1cncc(-c2nc3ccc(F)cc3n2C2CC2)c1 | cell-free assay |  | competition with immobilised ligand | 1 µM | remaining binding | 100% |
